# Values joined by “and” are separate entries in the source; they are usually repeats but may differ in a detail not shown here. Equal values may be shown once.
# Tested on: Fibroblast
# Assay: Multiplex assay against human fibroblast
# Assay type: toxicity, cell-based
# Outline: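 Values for tubulin, mitochondrial-mass and membrane-permeability phenotypes are per cents of cells with healthy nuclei. These cells were identified by CellPathfinder machine-learning gating of live cells that had been stained at seeding with Hoechst33342, BioTracker Green Microtubule Cytoskeleton Dye, MitoTracker Red and Annexin V Alexa Fluor 680 and imaged on a CQ1 microscope at 37°C and 5% CO2 after compound addition. The gating first set Hoechst high-intensity objects apart from normal cells, then split normal cells into healthy, pyknosed or fragmented nuclei, and pyknosed cells into mitotic or apoptotic.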
# [1] = 12 h, 1 µM, compound concentration 1 uM, replicate 1
# [2] = 12 h, 1 µM, compound concentration 1 uM, replicate 2
# [3] = 12 h, 10 µM, compound concentration 10 uM, replicate 1
# [4] = 12 h, 10 µM, compound concentration 10 uM, replicate 2
# [5] = 24 h, 1 µM, compound concentration 1 uM, replicate 1
# [6] = 24 h, 1 µM, compound concentration 1 uM, replicate 2
# [7] = 24 h, 10 µM, compound concentration 10 uM, replicate 1
# [8] = 24 h, 10 µM, compound concentration 10 uM, replicate 2
# [9] = 48 h, 1 µM, compound concentration 1 uM, replicate 1
# [10] = 48 h, 1 µM, compound concentration 1 uM, replicate 2
# [11] = 48 h, 10 µM, compound concentration 10 uM, replicate 1
# [12] = 48 h, 10 µM, compound concentration 10 uM, replicate 2
compound,measurement,setting,value
CN(C)C(=O)N[C@H]1CC[C@H](CCN2CCN(c3cccc(Cl)c3Cl)CC2)CC1.Cl [CARIPRAZINE HYDROCHLORIDE],Population Apoptotic (%),[1],65%
same,Population Fragmented Nuclei (%),[1],15%
same,Population Healthy Nuclei (%),[1],51%
same,Population Hoechst High Intensity Objects (%),[1],6%
same,Population Membrane Permeable-Phenotype (%),[1],32%
same,Population Mitochondria Different-Phenotype (%),[1],10%
same,Population Mitotic Cells (%),[1],34%
same,Population Normal (%),[1],93%
same,Population Pyknosed Nuclei (%),[1],33%
same,Population Tubulin-Different-Phenotype (%),[1],45%
same,Total Cell Count,[1],83
same,Population Apoptotic (%),[2],60%
same,Population Fragmented Nuclei (%),[2],7%
same,Population Healthy Nuclei (%),[2],84%
same,Population Membrane Permeable-Phenotype (%),[2],6%
same,Population Mitochondria Different-Phenotype (%),[2],29%
same,Population Mitotic Cells (%),[2],40%
same,Population Pyknosed Nuclei (%),[2],8%
same,Population Tubulin-Different-Phenotype (%),[2],22%
same,Total Cell Count,[2],61
same,Population Apoptotic (%),[3],71%
same,Population Fragmented Nuclei (%),[3],26%
same,Population Healthy Nuclei (%),[3],38%
same,Population Hoechst High Intensity Objects (%),[3],16%
same,Population Membrane Permeable-Phenotype (%),[3],16%
same,Population Mitochondria Different-Phenotype (%),[3],28%
same,Population Mitotic Cells (%),[3],28%
same,Population Normal (%),[3],83%
same,Population Pyknosed Nuclei (%),[3],34%
same,Population Tubulin-Different-Phenotype (%),[3],92%
same,Total Cell Count,[3],155
same,Population Apoptotic (%),[4],36%
same,Population Fragmented Nuclei (%),[4],17%
same,Population Healthy Nuclei (%),[4],57%
same,Population Hoechst High Intensity Objects (%),[4],3%
same,Population Membrane Permeable-Phenotype (%),[4],47%
same,Population Mitochondria Different-Phenotype (%),[4],95%
same,Population Mitotic Cells (%),[4],63%
same,Population Normal (%),[4],96%
same,Population Pyknosed Nuclei (%),[4],25%
same,Population Tubulin-Different-Phenotype (%),[4],95%
same,Total Cell Count,[4],79
same,Population Apoptotic (%),[5],72%
same,Population Fragmented Nuclei (%),[5],21%
same,Population Healthy Nuclei (%),[5],49%
same,Population Hoechst High Intensity Objects (%),[5],10%
same,Population Membrane Permeable-Phenotype (%),[5],21%
same,Population Mitochondria Different-Phenotype (%),[5],11%
same,Population Mitotic Cells (%),[5],28%
same,Population Normal (%),[5],89%
same,Population Pyknosed Nuclei (%),[5],29%
same,Population Tubulin-Different-Phenotype (%),[5],45%
same,Total Cell Count,[5],95
same,Population Apoptotic (%),[6],66%
same,Population Fragmented Nuclei (%),[6],6%
same,Population Healthy Nuclei (%),[6],84%
same,Population Hoechst High Intensity Objects (%),[6],4%
same,Population Membrane Permeable-Phenotype (%),[6],7%
same,Population Mitochondria Different-Phenotype (%),[6],22%
same,Population Mitotic Cells (%),[6],33%
same,Population Normal (%),[6],95%
same,Population Pyknosed Nuclei (%),[6],9%
same,Population Tubulin-Different-Phenotype (%),[6],14%
same,Total Cell Count,[6],67
same,Population Apoptotic (%),[7],70%
same,Population Fragmented Nuclei (%),[7],23%
same,Population Healthy Nuclei (%),[7],54%
same,Population Hoechst High Intensity Objects (%),[7],18%
same,Population Membrane Permeable-Phenotype (%),[7],17%
same,Population Mitochondria Different-Phenotype (%),[7],36%
same,Population Mitotic Cells (%),[7],29%
same,Population Normal (%),[7],81%
same,Population Pyknosed Nuclei (%),[7],21%
same,Population Tubulin-Different-Phenotype (%),[7],82%
same,Total Cell Count,[7],190
same,Population Apoptotic (%),[8],94%
same,Population Healthy Nuclei (%),[8],55%
same,Population Hoechst High Intensity Objects (%),[8],3%
same,Population Membrane Permeable-Phenotype (%),[8],42%
same,Population Mitochondria Different-Phenotype (%),[8],95%
same,Population Mitotic Cells (%),[8],5%
same,Population Normal (%),[8],96%
same,Population Pyknosed Nuclei (%),[8],20%
same,Population Tubulin-Different-Phenotype (%),[8],95%
same,Total Cell Count,[8],87
same,Population Apoptotic (%),[9],65%
same,Population Fragmented Nuclei (%),[9],35%
same,Population Healthy Nuclei (%),[9],46%
same,Population Hoechst High Intensity Objects (%),[9],7%
same,Population Membrane Permeable-Phenotype (%),[9],20%
same,Population Mitochondria Different-Phenotype (%),[9],4%
same,Population Mitotic Cells (%),[9],35%
same,Population Normal (%),[9],92%
same,Population Pyknosed Nuclei (%),[9],18%
same,Population Tubulin-Different-Phenotype (%),[9],56%
same,Total Cell Count,[9],117
same,Population Apoptotic (%),[10],60%
same,Population Fragmented Nuclei (%),[10],25%
same,Population Healthy Nuclei (%),[10],69%
same,Population Hoechst High Intensity Objects (%),[10],11%
same,Population Membrane Permeable-Phenotype (%),[10],7%
same,Population Mitochondria Different-Phenotype (%),[10],3%
same,Population Mitotic Cells (%),[10],40%
same,Population Normal (%),[10],88%
same,Population Pyknosed Nuclei (%),[10],5%
same,Population Tubulin-Different-Phenotype (%),[10],38%
same,Total Cell Count,[10],103
same,Population Apoptotic (%),[11],80%
same,Population Fragmented Nuclei (%),[11],37%
same,Population Healthy Nuclei (%),[11],53%
same,Population Hoechst High Intensity Objects (%),[11],31%
same,Population Membrane Permeable-Phenotype (%),[11],10%
same,Population Mitochondria Different-Phenotype (%),[11],20%
same,Population Mitotic Cells (%),[11],20%
same,Population Normal (%),[11],68%
same,Population Pyknosed Nuclei (%),[11],9%
same,Population Tubulin-Different-Phenotype (%),[11],81%
same,Total Cell Count,[11],235
same,Population Apoptotic (%),[12],33%
same,Population Fragmented Nuclei (%),[12],33%
same,Population Healthy Nuclei (%),[12],63%
same,Population Hoechst High Intensity Objects (%),[12],32%
same,Population Membrane Permeable-Phenotype (%),[12],7%
same,Population Mitochondria Different-Phenotype (%),[12],12%
same,Population Mitotic Cells (%),[12],66%
same,Population Normal (%),[12],67%
same,Population Pyknosed Nuclei (%),[12],2%
same,Population Tubulin-Different-Phenotype (%),[12],85%
same,Total Cell Count,[12],162
CN(C)c1ncnc(-c2ccc3nc(Nc4cc(CN5CCN(C(=O)CC(F)(F)F)CC5)ccn4)[nH]c3c2)c1Cl [BAY-440],Population Apoptotic (%),[3],72% and 67%
same,Population Fragmented Nuclei (%),[3],31% and 20%
same,Population Healthy Nuclei (%),[3],51% and 62%
same,Population Hoechst High Intensity Objects (%),[3],10% and 13%
same,Population Membrane Permeable-Phenotype (%),[3],29% and 17%
same,Population Mitochondria Different-Phenotype (%),[3],6% and 3%
same,Population Mitotic Cells (%),[3],27% and 32%
same,Population Normal (%),[3],89% and 86%
same,Population Pyknosed Nuclei (%),[3],17%
same,Total Cell Count,[3],282 and 187
same,Population Apoptotic (%),[4],83% and 50%
same,Population Fragmented Nuclei (%),[4],48% and 40%
same,Population Healthy Nuclei (%),[4],41% and 50%
same,Population Hoechst High Intensity Objects (%),[4],24% and 35%
same,Population Membrane Permeable-Phenotype (%),[4],25% and 18%
same,Population Mitochondria Different-Phenotype (%),[4],33% and 18%
same,Population Normal (%),[4],75% and 64%
same,Population Pyknosed Nuclei (%),[4],10% and 9%
same,Population Tubulin-Different-Phenotype (%),[4],50% and 86%
same,Total Cell Count,[4],77 and 68
same,Population Apoptotic (%),[7],58% and 50%
same,Population Fragmented Nuclei (%),[7],31% and 22%
same,Population Healthy Nuclei (%),[7],55% and 67%
same,Population Hoechst High Intensity Objects (%),[7],14% and 11%
same,Population Membrane Permeable-Phenotype (%),[7],18% and 10%
same,Population Mitochondria Different-Phenotype (%),[7],7% and 0%
same,Population Mitotic Cells (%),[7],41% and 50%
same,Population Normal (%),[7],85% and 88%
same,Population Pyknosed Nuclei (%),[7],12% and 10%
same,Total Cell Count,[7],290 and 193
same,Population Apoptotic (%),[8],75% and 37%
same,Population Fragmented Nuclei (%),[8],52% and 48%
same,Population Healthy Nuclei (%),[8],39% and 32%
same,Population Hoechst High Intensity Objects (%),[8],37% and 36%
same,Population Membrane Permeable-Phenotype (%),[8],22% and 14%
same,Population Mitotic Cells (%),[8],25% and 62%
same,Population Normal (%),[8],62% and 63%
same,Population Pyknosed Nuclei (%),[8],8% and 18%
same,Total Cell Count,[8],74 and 68

# — ChEMBL document CHEMBL4689842, “EUbOPEN Chemogenomics Library wave 1” (2021)
